The record followed here is ChEMBL document CHEMBL2407081, “Discovery of potent, isoform-selective inhibitors of histone deacetylase containing chiral heterocyclic capping groups and a N-(2-aminophenyl)benzamide binding unit” (J Med Chem, 2013).

One series concerns the target Cytochrome P450 2C19 (Homo sapiens, UniProt P33261). Put plainly: Inhibition of CYP2C19 (unknown origin). In kind it is ADME.
Series [1] in a line: Kinetic solubility of the compound. It counts as physicochemical. Particulars: read-out: Kinetic_solubility. A digest of the protocol: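 Solubility was measured by chemiluminescent nitrogen detection.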
Series [2] can be described thus: Octanol-water partition coefficient, log p of the compound. In kind it is physicochemical.
Series [3] addresses Histone deacetylase 3/NCoR1 (Homo sapiens) (UniProt O15379+O75376). Briefly: Inhibition of recombinant HDAC3-NCoR1 (unknown origin) assessed as slow tight binding at 0.02 to 20 uM. In kind it is protein-complex assay.
Series [4] in a line: Lipophilicity, log D of the compound at pH 7.4. In kind it is physicochemical. Particulars: buffer.
Another series deals with T1, Histone deacetylase 8 (Homo sapiens, UniProt Q9BY41).
T1 sequence (Q9BY41 whole entry): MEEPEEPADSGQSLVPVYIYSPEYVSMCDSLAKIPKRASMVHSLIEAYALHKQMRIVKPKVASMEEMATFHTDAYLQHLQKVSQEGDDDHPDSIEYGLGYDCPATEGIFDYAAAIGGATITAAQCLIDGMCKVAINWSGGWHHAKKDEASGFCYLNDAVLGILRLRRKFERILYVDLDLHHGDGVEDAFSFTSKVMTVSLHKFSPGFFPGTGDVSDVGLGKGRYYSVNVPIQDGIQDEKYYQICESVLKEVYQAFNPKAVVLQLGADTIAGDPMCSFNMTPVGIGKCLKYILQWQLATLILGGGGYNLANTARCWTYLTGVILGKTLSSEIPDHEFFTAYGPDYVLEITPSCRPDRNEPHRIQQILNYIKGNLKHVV
Briefly: Inhibition of recombinant HDAC8 (unknown origin) expressed in Escherichia coli BL21 using MAL as substrate incubated for 15 mins prior to substrate addition measured after 60 mins by fluorescence plate reader analysis.

Series [5] concerns the target T2, Protein deacetylase HDAC6 (Homo sapiens, UniProt Q9UBN7).
T2 sequence (Q9UBN7 whole entry): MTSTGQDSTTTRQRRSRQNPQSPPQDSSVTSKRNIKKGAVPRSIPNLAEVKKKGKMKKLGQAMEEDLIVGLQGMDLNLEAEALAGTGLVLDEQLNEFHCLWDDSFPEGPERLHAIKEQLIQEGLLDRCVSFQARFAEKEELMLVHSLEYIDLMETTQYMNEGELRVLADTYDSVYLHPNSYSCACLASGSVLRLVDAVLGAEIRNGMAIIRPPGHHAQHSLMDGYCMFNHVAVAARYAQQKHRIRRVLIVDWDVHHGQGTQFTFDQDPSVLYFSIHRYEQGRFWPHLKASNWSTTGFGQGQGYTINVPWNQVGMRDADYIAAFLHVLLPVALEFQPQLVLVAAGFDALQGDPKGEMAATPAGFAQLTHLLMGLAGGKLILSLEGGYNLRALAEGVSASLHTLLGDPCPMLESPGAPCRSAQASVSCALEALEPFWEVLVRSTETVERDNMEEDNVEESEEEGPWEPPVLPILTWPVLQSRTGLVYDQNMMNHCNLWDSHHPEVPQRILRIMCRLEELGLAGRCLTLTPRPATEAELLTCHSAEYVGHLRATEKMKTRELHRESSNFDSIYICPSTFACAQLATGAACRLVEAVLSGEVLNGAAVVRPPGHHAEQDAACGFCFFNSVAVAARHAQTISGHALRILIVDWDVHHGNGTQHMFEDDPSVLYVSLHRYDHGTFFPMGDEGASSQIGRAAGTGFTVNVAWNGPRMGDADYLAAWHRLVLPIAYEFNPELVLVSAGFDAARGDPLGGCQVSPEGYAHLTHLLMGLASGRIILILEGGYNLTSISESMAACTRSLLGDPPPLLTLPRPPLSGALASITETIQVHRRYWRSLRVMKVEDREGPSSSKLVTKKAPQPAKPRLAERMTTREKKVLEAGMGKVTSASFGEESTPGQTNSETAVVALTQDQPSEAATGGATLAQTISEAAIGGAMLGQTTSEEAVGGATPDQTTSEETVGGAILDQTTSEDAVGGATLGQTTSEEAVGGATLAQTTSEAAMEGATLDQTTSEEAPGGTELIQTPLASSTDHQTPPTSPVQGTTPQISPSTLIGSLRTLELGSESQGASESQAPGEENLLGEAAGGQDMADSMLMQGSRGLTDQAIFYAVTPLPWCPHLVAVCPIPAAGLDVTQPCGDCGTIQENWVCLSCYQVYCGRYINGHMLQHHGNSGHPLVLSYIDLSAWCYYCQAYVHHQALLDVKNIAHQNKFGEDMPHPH
Briefly: Inhibition of recombinant His-tagged HDAC6 (unknown origin) using Fluor-de-Lys SIRT1 as substrate incubated for 3 hrs prior to substrate addition measured after 60 mins by fluorescence plate reader analysis.

For series [6], the system named is Jurkat. Briefly: Induction of apoptosis in human Jurkat cells assessed as PARP cleavage at 1 to 10 uM after 24 hrs by Western blot analysis. In kind it is functional, cell-based. In general terms: In western blotting, separated proteins are transferred to a membrane and probed.
For series [7], the system named is HeLa. Put plainly: Induction of apoptosis in human HeLa cells assessed as PARP cleavage at 1 to 10 uM after 24 hrs by Western blot analysis. It counts as functional, cell-based.
The test system of series [8] is HeLa. Put plainly: Cell cycle arrest in human HeLa cells assessed as accumulation at G2/M phase at 10 uM after 24 hrs by FITC/propidium iodide staining-based FACS flow cytometric analysis. It counts as functional. A digest of the protocol:
(§1)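 HeLa and Jurkat human cells were cultured for 24 h with compound at two concentrations. The control was an equal volume of the DMSO diluent. Cellular DNA and protein content were then measured by flow cytometry, and the percentage of cells in sub-G1, G0/G1, S and G2/M was read out.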

In series [9] the test system is Jurkat. Briefly: Cell cycle arrest in human Jurkat cells assessed as accumulation at G0/G1 phase at 1 uM after 24 hrs by FITC/propidium iodide staining-based FACS flow cytometric analysis (reference value: 55.5%). It counts as functional. The essentials: as §1
Background: Flow cytometry measures light scatter and fluorescence of single cells or particles in a stream.

The test system of series [10] is Jurkat. Put plainly: Cell cycle arrest in human Jurkat cells assessed as accumulation at sub-G1 phase at 1 uM after 24 hrs by FITC/propidium iodide staining-based FACS flow cytometric analysis (reference value: 6.8%). It counts as functional. A digest of the protocol: as §1
For series [11], the system named is Jurkat. Put plainly: Cell cycle arrest in human Jurkat cells assessed as accumulation at G2/M phase at 10 uM after 24 hrs by FITC/propidium iodide staining-based FACS flow cytometric analysis (reference value: 13.2%). It counts as functional. A digest of the protocol: as §1
In series [12] the test system is Jurkat. Put plainly: Cell cycle arrest in human Jurkat cells assessed as accumulation at G0/G1 phase at 10 uM after 24 hrs by FITC/propidium iodide staining-based FACS flow cytometric analysis (reference value: 69.5%). In kind it is functional. The essentials:
as §1

For series [13], the system named is Jurkat. Put plainly: Cell cycle arrest in human Jurkat cells assessed as accumulation at sub-G1 phase at 10 uM after 24 hrs by FITC/propidium iodide staining-based FACS flow cytometric analysis (reference value: 2%). It counts as functional. A digest of the protocol:
as §1

For the next series, the system named is DU-145. Briefly: Cytotoxicity against human DU145 cells assessed as growth inhibition by measuring cellular ATP level after 72 hrs by cell-titer glo assay. It counts as functional, cell-based. Particulars: DU-145, 72 h.
Another series deals with A549. Briefly: Cytotoxicity against human A549 cells assessed as growth inhibition by measuring cellular ATP level after 72 hrs by cell-titer glo assay. In kind it is functional, cell-based. Particulars: A549, 72 h.
Another series deals with Cytochrome P450 3A4 (Homo sapiens, UniProt P08684). Briefly: Inhibition of CYP3A4 (unknown origin) using vivid green as substrate. It counts as ADME.
A further series has as its target Cytochrome P450 2C9 (Homo sapiens, UniProt P11712). Briefly: Inhibition of CYP2C9 (unknown origin). It counts as ADME.

Converted amounts (≈) assume the structure as drawn. The source made the active and inactive calls. No cut-off for these calls is given here.

Cytochrome P450 2C19, sequence (P33261 whole entry): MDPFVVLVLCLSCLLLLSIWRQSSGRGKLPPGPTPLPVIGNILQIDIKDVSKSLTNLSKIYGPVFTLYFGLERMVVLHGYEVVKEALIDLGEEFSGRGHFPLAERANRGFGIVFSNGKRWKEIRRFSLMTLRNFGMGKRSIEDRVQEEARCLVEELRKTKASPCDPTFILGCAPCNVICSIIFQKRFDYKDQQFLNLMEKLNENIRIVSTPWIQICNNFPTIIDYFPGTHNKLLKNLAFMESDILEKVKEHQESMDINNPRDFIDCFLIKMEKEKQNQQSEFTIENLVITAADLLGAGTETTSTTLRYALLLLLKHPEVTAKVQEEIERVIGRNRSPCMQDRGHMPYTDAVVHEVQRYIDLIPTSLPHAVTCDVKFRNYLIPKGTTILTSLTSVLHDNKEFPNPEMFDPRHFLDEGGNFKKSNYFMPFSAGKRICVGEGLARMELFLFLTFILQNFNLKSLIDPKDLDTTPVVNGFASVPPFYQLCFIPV
Cytochrome P450 2C9, sequence (P11712 whole entry): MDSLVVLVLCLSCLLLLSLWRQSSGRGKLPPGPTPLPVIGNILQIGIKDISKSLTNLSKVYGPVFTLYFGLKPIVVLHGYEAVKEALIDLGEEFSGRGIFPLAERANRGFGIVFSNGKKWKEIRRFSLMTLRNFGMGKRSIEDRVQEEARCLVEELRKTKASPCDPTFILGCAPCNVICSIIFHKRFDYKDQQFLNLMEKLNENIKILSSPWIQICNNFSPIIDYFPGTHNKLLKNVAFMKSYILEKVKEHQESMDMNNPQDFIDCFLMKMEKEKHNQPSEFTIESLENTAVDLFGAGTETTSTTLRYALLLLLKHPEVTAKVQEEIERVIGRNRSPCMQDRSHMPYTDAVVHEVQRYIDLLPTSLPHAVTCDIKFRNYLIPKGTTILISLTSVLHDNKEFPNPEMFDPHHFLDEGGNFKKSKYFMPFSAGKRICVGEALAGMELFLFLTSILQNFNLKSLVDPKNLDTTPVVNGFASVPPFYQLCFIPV
Cytochrome P450 3A4, sequence (P08684 whole entry): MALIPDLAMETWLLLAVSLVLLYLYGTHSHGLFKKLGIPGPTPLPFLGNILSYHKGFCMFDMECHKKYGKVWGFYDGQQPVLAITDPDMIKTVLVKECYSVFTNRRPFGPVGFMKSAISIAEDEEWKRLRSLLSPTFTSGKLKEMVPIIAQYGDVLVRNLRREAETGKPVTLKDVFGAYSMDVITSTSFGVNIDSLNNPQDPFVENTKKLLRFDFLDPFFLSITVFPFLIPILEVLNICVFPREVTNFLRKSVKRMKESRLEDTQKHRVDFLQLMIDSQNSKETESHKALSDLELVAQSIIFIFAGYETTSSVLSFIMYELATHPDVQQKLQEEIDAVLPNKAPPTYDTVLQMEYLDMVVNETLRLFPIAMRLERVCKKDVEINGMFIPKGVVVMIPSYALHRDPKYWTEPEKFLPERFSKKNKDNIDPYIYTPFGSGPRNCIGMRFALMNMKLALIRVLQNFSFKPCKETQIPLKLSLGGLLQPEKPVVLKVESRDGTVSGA

Take `Nc1ccccc1NC(=O)c1ccc(CNC2=N[C@@H](c3ccccc3)CS2)cc1`: the concentration for half-maximal inhibition (IC50) is 32 µM at Cytochrome P450 2C19; 4.1 µM on Histone deacetylase 8; > 20 µM in series [5]; 6.4 µM in the series with DU-145; 5.78 µM in the series with A549; 16 µM on Cytochrome P450 3A4. This compound had an IC50 at Cytochrome P450 2C9 of 16 µM. The solubility kinetic in series [1] was 239 µM (≈ 96.2 µg/mL). The logP in [2] was 4.65. Further, the inhibition result in [3] was “Active”. In series [4], this compound registered a logD of 4.24. In addition, the result in the series with Jurkat [6] and in the series on HeLa [8] was Active. In addition, in the series with HeLa [7], the result was inactive. Moreover, the Activity was 48.1% in the series on Jurkat [9]; 36.6% in the series with Jurkat [10]; 16.9% in the series on Jurkat [11]; 28.5% in the series with Jurkat [12]; 19.5% in the series on Jurkat [13].

As usually defined, the IC50 is the concentration at which inhibition is half-maximal. A word on the logP: it is a log measure of how a compound divides between an organic and an aqueous phase. Read a low logP as lower lipophilicity. The logD is the decadic logarithm of the distribution of all forms, ionised or not, between an organic phase and buffer at a given pH.
